This excerpt belongs to a sample that is enriched for hits.
pCIP destab: lowers stability of the mouse p/CIP coactivator protein; F442A p/CIP-EGFP cells, EGFP fluorescence, 16 h; decrease of EGFP signal, % at 10 µM; AID 1984; actives 0.01% (n = 290,000);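 active means EGFP signal decrease of at least 30% at 10 µM or well 3 SD below plate mean, unless failing retest; inactive means the rest, including hits failing retest or dose response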
Target sequence (Q05BA5 1-1403): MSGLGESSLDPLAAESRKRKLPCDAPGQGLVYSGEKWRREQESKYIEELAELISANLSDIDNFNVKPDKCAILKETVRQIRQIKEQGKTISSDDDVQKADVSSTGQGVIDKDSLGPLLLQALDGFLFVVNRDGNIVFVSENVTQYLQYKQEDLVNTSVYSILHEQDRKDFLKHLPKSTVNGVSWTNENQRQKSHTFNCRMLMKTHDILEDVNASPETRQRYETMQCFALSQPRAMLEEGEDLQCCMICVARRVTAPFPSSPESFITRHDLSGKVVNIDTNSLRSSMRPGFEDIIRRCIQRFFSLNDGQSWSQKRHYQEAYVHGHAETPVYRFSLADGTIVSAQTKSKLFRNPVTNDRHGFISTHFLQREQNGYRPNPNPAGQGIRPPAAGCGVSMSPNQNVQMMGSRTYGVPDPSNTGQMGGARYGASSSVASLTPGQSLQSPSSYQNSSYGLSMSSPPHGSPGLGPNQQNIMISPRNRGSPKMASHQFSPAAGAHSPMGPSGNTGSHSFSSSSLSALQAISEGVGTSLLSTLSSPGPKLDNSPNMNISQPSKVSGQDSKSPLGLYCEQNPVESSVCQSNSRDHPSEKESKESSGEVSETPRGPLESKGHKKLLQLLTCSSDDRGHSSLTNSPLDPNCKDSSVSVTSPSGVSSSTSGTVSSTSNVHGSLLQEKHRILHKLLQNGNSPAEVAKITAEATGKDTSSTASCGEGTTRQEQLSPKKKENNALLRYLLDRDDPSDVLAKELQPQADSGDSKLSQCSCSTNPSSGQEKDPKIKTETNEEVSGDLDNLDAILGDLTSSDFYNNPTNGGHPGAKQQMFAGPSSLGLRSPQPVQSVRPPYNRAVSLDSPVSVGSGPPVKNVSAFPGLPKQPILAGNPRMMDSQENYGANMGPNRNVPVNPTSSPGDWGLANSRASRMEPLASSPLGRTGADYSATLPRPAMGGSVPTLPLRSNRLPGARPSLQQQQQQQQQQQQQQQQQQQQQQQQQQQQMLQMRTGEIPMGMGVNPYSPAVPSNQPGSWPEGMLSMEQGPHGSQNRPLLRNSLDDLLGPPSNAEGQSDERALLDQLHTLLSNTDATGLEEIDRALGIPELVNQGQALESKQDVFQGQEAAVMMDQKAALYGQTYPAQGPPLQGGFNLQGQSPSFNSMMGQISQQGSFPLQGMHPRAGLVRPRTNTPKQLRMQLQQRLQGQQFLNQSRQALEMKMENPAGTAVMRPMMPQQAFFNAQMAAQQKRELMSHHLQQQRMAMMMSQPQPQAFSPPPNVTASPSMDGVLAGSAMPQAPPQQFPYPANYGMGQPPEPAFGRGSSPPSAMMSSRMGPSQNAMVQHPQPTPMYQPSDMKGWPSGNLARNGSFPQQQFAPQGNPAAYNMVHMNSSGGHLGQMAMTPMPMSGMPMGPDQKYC
Dynein transport: dynein cargo transport inhibition; AID 1381; actives 0.47% (n = 220,000); z-score, hits read low; 3617.4 mouse cells, GR-EGFP nuclear translocation imaging; test concentration mostly 20 µM; stimulated with dexamethasone, 1 µM; hits give low values;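 active means plate z-score of nuclear minus cytoplasmic receptor signal below a set negative limit, without overly bright fluorescence or cell loss, cut at about -3.5 in these data, passing the limit was not always enough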;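 further: z-score of nuclear minus cytoplasmic ring GR-EGFP intensity difference per well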
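Schedule: 48 h induction, then 1 h compound, then 30 min agonist, 37 °C. Buffer or medium: tetracycline-free induction medium containing charcoal-stripped FBS. Reagent: 1.0 µM final dexamethasone stimulus. Evaluation: nuclear versus cytoplasmic GR-EGFP signal, averaged per well. Signal: high-content fluorescence imaging after fixation.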
Beta2AR agonist: agonists of human beta-2 adrenergic receptor inducing internalization; P07550; Am2.2-beta2AR cells, FAP receptor internalization, flow cytometry; response, % (test concentration not listed); actives 0.43% (n = 340,000); AID 504454;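 active means response above a set limit, near 3 SD of response in nonfluorescent compounds, cut at about 42% in these data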
CHOP UPR activ: apoptotic UPR (CHOP) activation. CHO-CHOP luciferase reporter, luminescence; percent of tunicamycin response over DMSO baseline. activation, % at 10 µM. actives 0.34% (n = 330,000). AID 449763;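 active means at 10 µM dose, activation of 40% or more, normalized to positive control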
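assay system = CHO CHOP reporter cells | amount = 500 CHO-CHOP cells per well | buffer or medium = F12 with 10% FBS | incubation = 16-18 h cell attachment, then 6 h compound exposure, 37 °C | detection = luminescence read with Steady-Glo | read-out = percent activation relative to tunicamycin control | controls = tunicamycin high control, DMSO low control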
CHOP inhibitor: CHOP inhibition in unfolded protein response; inhibition, % at 10 µM; CHO-K1 CHOP-promoter luciferase, tunicamycin-induced, 15-18 h; actives 3.8% (n = 220,000);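 active means compounds that reduced the stress-induced luciferase reporter signal by more than about 70% of percent inhibition, limit read from the data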
XBP1 UPR activ: activators of adaptive arm of unfolded protein response (XBP1). CHO-XBP1 luciferase reporter, IRE1-XBP1 UPR activation, luminescence; percent of tunicamycin response, DMSO as zero. activation, % at 20 µM. actives 0.33% (n = 330,000). AID 463104;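 active means versus positive control, 20 µM dose yields 30% or more activation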
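Signal: luciferase luminescence; Assay system: CHO-XBP1 luciferase reporter cells; Amount: one thousand reporter cells per well; Dosing: 20 µM single concentration, DMSO 1%; Benchmarks: high control tunicamycin 10 µg/mL final, low control DMSO vehicle only; Schedule: 6 h compound exposure at 37 °C, 5% CO2; Evaluation: percent activation relative to tunicamycin reference.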
Numbers stand for hits.

CC1(C)C(=O)OC(c2ccccc2)C2(CCCC2)C1=O (stereo unspecified) was read as pCIP destab inactive, Dynein transport inactive, Beta2AR agonist inactive, CHOP UPR activ inactive, CHOP inhibitor inactive and XBP1 UPR activ inactive.
`CC(C)c1ccc(/C=N/Nc2ccc(C(=O)O)cc2)cc1` gave pCIP destab inactive, Dynein transport inactive, Beta2AR agonist inactive, CHOP UPR activ inactive, CHOP inhibitor 84 and XBP1 UPR activ inactive.
`CCSCC1COC(c2cccn2Cc2ccc(C)cc2)=N1` (stereo unspecified) gave pCIP destab inactive, Dynein transport inactive, Beta2AR agonist inactive, CHOP UPR activ inactive, CHOP inhibitor 76 and XBP1 UPR activ inactive.
Screening COc1cccc(NC(=O)C(=O)N/N=C/c2cc(C)n(-c3ccc(Cl)c(Cl)c3)c2C)c1 returned pCIP destab inactive, Dynein transport inactive, Beta2AR agonist inactive, CHOP UPR activ inactive, CHOP inhibitor 78 and XBP1 UPR activ inactive.
`CCOc1ncccc1C(=O)OCC(=O)c1cc(OC)c(OC)c(OC)c1` gave pCIP destab inactive, Dynein transport inactive, Beta2AR agonist inactive, CHOP UPR activ inactive, CHOP inhibitor inactive and XBP1 UPR activ inactive.
Screening FC(F)(F)c1nnc2ccc(-n3ccnc3)nn12 returned pCIP destab inactive, Dynein transport inactive, Beta2AR agonist inactive, CHOP UPR activ inactive, CHOP inhibitor inactive and XBP1 UPR activ inactive.
Screening CCOC(=O)c1ccc(NC(=S)Nc2ccc(C)cc2)cc1 returned pCIP destab inactive, Dynein transport inactive, Beta2AR agonist inactive, CHOP UPR activ inactive, CHOP inhibitor inactive and XBP1 UPR activ inactive.
Screening Cn1cc(Br)c(C(=O)Nc2c(F)c(F)c(F)c(F)c2F)n1 returned pCIP destab inactive, Dynein transport inactive, Beta2AR agonist inactive, CHOP UPR activ inactive, CHOP inhibitor inactive and XBP1 UPR activ inactive.
For COc1cccc(Oc2ncnc(N)c2[N+](=O)[O-])c1 the results were pCIP destab inactive, Beta2AR agonist inactive, CHOP UPR activ inactive and XBP1 UPR activ inactive.
`c1ccc(-c2nn3c(C4CCCCC4)nnc3s2)cc1` gave pCIP destab inactive, Dynein transport inactive, Beta2AR agonist inactive, CHOP UPR activ inactive, CHOP inhibitor 77.9 and XBP1 UPR activ inactive.
For CCOC(=O)c1cc2c(ccn2C)n1CC(=O)N(Cc1ccccc1)c1ccc(F)cc1 the results were pCIP destab inactive, Dynein transport inactive, Beta2AR agonist inactive, CHOP UPR activ inactive, CHOP inhibitor 70 and XBP1 UPR activ inactive.
For CC1(C)CC(=O)C(=Cc2cn(CCC#N)nc2-c2ccc(Cl)cc2)C(=O)C1 the results were pCIP destab inactive, Dynein transport inactive, Beta2AR agonist inactive, CHOP UPR activ inactive, CHOP inhibitor inactive and XBP1 UPR activ inactive.
Screening O=C1/C(=C/c2cccc([N+](=O)[O-])c2)CSc2ccc(Cl)cc21 returned pCIP destab inactive, Dynein transport inactive, Beta2AR agonist inactive, CHOP UPR activ inactive, CHOP inhibitor inactive and XBP1 UPR activ inactive.
For CC(=O)O[C@H]1CC[C@H]2[C@@H]3CCc4cc(O)ccc4[C@H]3CC[C@]12C the results were pCIP destab inactive, Dynein transport inactive, Beta2AR agonist inactive, CHOP UPR activ inactive, CHOP inhibitor 76 and XBP1 UPR activ inactive.
Screening NC(=O)c1sc2nc(N3CCCCC3)c3c(c2c1N)CCCC3 returned pCIP destab inactive, Dynein transport inactive, Beta2AR agonist inactive, CHOP UPR activ inactive, CHOP inhibitor 92 and XBP1 UPR activ inactive.
`CC(C)OC(=O)c1cc2c(ccn2C)n1CC(=O)N(Cc1ccccc1)c1ccc(F)cc1` gave pCIP destab inactive, Dynein transport inactive, Beta2AR agonist inactive, CHOP UPR activ inactive, CHOP inhibitor 71 and XBP1 UPR activ inactive.
For CC(C)C[C@H](N)c1nnc(SCC(=O)Nc2ccc(Br)cc2)o1 the results were pCIP destab inactive, Beta2AR agonist inactive, CHOP UPR activ inactive and XBP1 UPR activ inactive.
CCN(CC)Cc1c(O)ccc2c(=O)c(-c3ccccc3OC)coc12 was read as pCIP destab inactive, Beta2AR agonist inactive, CHOP UPR activ inactive and XBP1 UPR activ inactive.
`CC(C)Cc1nc(N2CCCCC2)c(C#N)c2c1CCC2` gave pCIP destab inactive, Dynein transport inactive, Beta2AR agonist inactive, CHOP UPR activ inactive, CHOP inhibitor inactive and XBP1 UPR activ inactive.
`COc1ccccc1/C=C1\CCCC2=C1Nc1nnnn1C2c1ccccc1OC` (stereo unspecified) gave pCIP destab inactive, Dynein transport inactive, Beta2AR agonist inactive and CHOP inhibitor 83.6.
COc1ccc(/C=C/C(=O)NCC2COc3ccccc3O2)cc1OC (stereo unspecified) was read as pCIP destab inactive, Dynein transport inactive, Beta2AR agonist inactive, CHOP UPR activ inactive, CHOP inhibitor inactive and XBP1 UPR activ inactive.
For Cc1cccc(NC(=O)CSc2nc(COc3ccccc3)nc3ccccc23)c1C the results were pCIP destab inactive, Dynein transport inactive, Beta2AR agonist inactive, CHOP UPR activ inactive, CHOP inhibitor inactive and XBP1 UPR activ inactive.
`COc1cc(NC(=O)c2ccc(Cl)cc2Cl)ccc1-c1cc2ccccc2oc1=O` gave pCIP destab inactive, Dynein transport inactive, Beta2AR agonist inactive, CHOP UPR activ inactive, CHOP inhibitor inactive and XBP1 UPR activ 40.0.
Screening N=C1C(=O)OCC1c1ccccc1NC(=O)CN1CCOCC1 (stereo unspecified) returned pCIP destab inactive, Dynein transport inactive, Beta2AR agonist inactive, CHOP UPR activ inactive, CHOP inhibitor inactive and XBP1 UPR activ inactive.
Screening Cc1ccc(-n2c(N)c(Br)c(=O)[nH]c2=O)cc1C returned pCIP destab inactive, Dynein transport inactive, Beta2AR agonist inactive, CHOP UPR activ inactive, CHOP inhibitor inactive and XBP1 UPR activ inactive.
For Cc1nc2cc(-c3ccc(Cl)cc3)nn2c(C)c1CCC(=O)NC(C)c1ccc2c(c1)OCCO2 (stereo unspecified) the results were pCIP destab inactive, Dynein transport inactive, Beta2AR agonist inactive, CHOP UPR activ inactive, CHOP inhibitor 79 and XBP1 UPR activ inactive.
For Cc1ccc(-c2nc3ccccc3o2)cc1NC(=O)Cc1cccs1 the results were pCIP destab inactive, Dynein transport inactive, Beta2AR agonist inactive, CHOP UPR activ inactive, CHOP inhibitor 80.2 and XBP1 UPR activ inactive.
Screening CC1(C)Cc2c(c(N3CCOCC3)nc3sc4c(N5CCOCC5)nnnc4c23)CS1 returned pCIP destab inactive, Dynein transport inactive, CHOP UPR activ inactive, CHOP inhibitor inactive and XBP1 UPR activ 58.5.
Cn1c(/C(C#N)=C(\O)COc2ccc3ccccc3c2)nc2ccccc21 was read as pCIP destab inactive, Dynein transport inactive, Beta2AR agonist inactive, CHOP UPR activ inactive, CHOP inhibitor 93 and XBP1 UPR activ inactive.
`COC(=O)c1c(C)oc(C)c(C(=O)OC)c1=O` gave pCIP destab inactive, Dynein transport inactive, Beta2AR agonist inactive, CHOP UPR activ inactive, CHOP inhibitor inactive and XBP1 UPR activ inactive.
For O=C(Nc1nc(-c2cccc3ccccc23)cs1)c1cnccn1 the results were pCIP destab inactive, Dynein transport inactive, Beta2AR agonist inactive, CHOP UPR activ inactive, CHOP inhibitor 92.5 and XBP1 UPR activ inactive.

High-throughput results: PubChem, several laboratories
